Ecoli WT expand = growth inhibitors of E. coli BW25113 wild type. OD600 absorbance. growth inhibition, % at 100 µM. 0.15% of 98,000 active. AID 710;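 active means growth inhibition above about 50% at one test dose, limit read from the data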;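 further: growth measured after 20 h incubation at 37 °C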
Pyk2 oligo antag = Pyk2 (human) oligomerization antagonism; 0.83% of 99,000 active; z-score (the deposit names both 25 µM and 10 µM); Q14289; AID 1347419; Q293 cells, Pyk2 FERM NanoBiT luminescence; hits give low values;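 active means Z-score of -3 or lower, scaled per plate to the spread of control and sample wells; inactive means z-score above -3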;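 further: negative z-score means lost luminescence so less FERM oligomerization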
Target sequence (Q14289 whole entry, looked up): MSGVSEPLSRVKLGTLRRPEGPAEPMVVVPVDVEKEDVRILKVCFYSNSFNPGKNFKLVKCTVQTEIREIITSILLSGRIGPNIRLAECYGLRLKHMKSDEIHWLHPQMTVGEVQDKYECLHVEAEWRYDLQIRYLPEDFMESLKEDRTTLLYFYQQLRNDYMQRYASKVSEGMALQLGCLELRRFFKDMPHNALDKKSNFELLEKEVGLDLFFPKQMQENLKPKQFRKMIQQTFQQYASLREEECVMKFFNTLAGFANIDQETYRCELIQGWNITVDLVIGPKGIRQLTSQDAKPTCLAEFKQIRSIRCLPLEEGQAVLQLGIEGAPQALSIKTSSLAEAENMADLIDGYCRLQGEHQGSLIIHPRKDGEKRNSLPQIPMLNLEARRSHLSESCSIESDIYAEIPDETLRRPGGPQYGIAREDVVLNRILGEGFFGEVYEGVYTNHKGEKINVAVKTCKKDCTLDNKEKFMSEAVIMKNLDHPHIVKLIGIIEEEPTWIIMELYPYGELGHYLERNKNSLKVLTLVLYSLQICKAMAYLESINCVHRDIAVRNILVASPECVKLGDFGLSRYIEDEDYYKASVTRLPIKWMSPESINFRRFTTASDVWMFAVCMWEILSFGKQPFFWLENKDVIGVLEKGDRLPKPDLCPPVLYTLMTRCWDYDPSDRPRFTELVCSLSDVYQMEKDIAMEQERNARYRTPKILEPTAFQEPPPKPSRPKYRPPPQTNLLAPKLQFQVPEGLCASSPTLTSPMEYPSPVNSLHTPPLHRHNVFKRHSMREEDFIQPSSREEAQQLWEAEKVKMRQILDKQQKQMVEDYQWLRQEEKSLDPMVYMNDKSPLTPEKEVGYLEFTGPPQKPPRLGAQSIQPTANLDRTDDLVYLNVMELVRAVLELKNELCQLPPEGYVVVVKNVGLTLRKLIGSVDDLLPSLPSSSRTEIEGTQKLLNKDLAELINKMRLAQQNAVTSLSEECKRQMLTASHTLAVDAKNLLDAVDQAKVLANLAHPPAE
Candida biofilm = kills Candida albicans biofilms; inhibition, % at 6 µM; C. albicans biofilm + clotrimazole, Alamar Blue; 0.14% of 85,000 active;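 active means inhibition above 20%; inactive means inhibition below 20%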;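 further: preformed 24 hr biofilms exposed to compound for 48 hr; 0% = biofilm without compound and 100% = blank killed by clotrimazole plus chlorhexidine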
PostGolgi yeast = growth inhibition of a yeast mutant, post-Golgi transport screen; post-Golgi transport phenotypic cell assay; inhibition, % at 10 µM; 0.9% of 98,000 active;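 further: yeast cells grown in 1536-well plates; yeast grown about 18 h at 30C before absorbance read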
PostGolgi ctrl = inhibits growth of the yeast control strain; efflux-deficient yeast background strain, growth absorbance A615, 16 h; inhibition, % at 10 µM; 5% of 98,000 active; AID 738
tolC growth inh = E. coli tolC mutant growth inhibition; E. coli BW25113 tolC mutant growth, OD615; growth inhibition, % at 10 µM (by protocol); 2.2% of 65,000 active; AID 573;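 active means growth inhibition at or above a cutoff equal to the mean over every tested compound plus 3 SD, cut at about 60% in these data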;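 further: growth measured after 20 h incubation at 37 °C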
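Assay system: tolC-deleted E. coli BW25113. Medium: kanamycin-containing LB broth (50 µg/mL). Dosing: 10 µM final, single dose. Timing: bacterial growth with compound for 20 h at 37 °C. Detection: A615 absorbance measurement. Read-out basis: growth inhibition in percent.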
Numbers without * were called inactive; . = no result shown. Hits are enriched below; roughly 6.5% of the tested compounds scored in any of these assays. Unless noted, no stated cut-off is given here; in the data, active means inhibition above about 30%; inactive means the rest.

SMILES | Ecoli WT expand | Pyk2 oligo antag | Candida biofilm | PostGolgi yeast | PostGolgi ctrl | tolC growth inh
CCOc1ccc(CCNC(=O)C2CCCN(S(=O)(=O)c3c(C)n[nH]c3C)C2)cc1OCC (stereo not drawn) | -5.0 | -0.36 | 3.2 | 7.8 | 22.9 | -12.2
CCC(C(=O)Nc1ccccc1OC)n1c(C(=O)OC)cc2ccsc21 (stereo not drawn) | -21.0 | -1.74 | -4.3 | 4.8 | 18.9 | 70.9*
CCOc1cc(N2CCOCC2)c(OCC)cc1NC(=O)CN1CCc2ccccc2C1 | 1.0 | 1.05 | 3.9 | 8.5 | 39.0* | 34.5
Brc1ccccc1-c1nnc(COc2cccc3cccnc23)o1 | 1.0 | 0.29 | 1.1 | 8.6 | 33.4* | .
COc1cccc(CNn2c(-c3cccc(C)c3)nc3ccccc3c2=O)c1 | -23.0 | -1.41 | -5.7 | 3.7 | 35.6* | .
O=C(c1cc(-c2ccccc2)on1)N1CCN(Cc2ccc3c(c2)OCO3)CC1 | -10.0 | -0.49 | 4.9 | 13.0 | 15.2 | 65.8*
CCCCNC(=O)Nc1ccccn1 | 0.0 | -0.12 | 0.3 | 3.6 | 33.1* | .
O=C(Nc1nc(-c2ccccc2)c(-c2ccccc2)o1)c1ccc(F)cc1 | -9.0 | 1.08 | . | 98.1* | 84.6* | .
COc1ccc(/C=C\C(=O)CC(O)(c2ccccc2)C(F)(F)F)cc1 (stereo not drawn) | 7.0 | -1.76 | 5.8 | -4.2 | 37.7* | .
C=CCN1C(=O)N(/C=C/C)c2cccc3cccc1c23 | 4.0 | -3.74* | 0.0 | 4.1 | 30.0* | 19.9
CCCCc1c(C)c2ccc(OC)c(/C(C)=N\O)c2oc1=O | 10.0 | -1.6 | 6.5 | 10.2 | 10.3 | 20.3
CS(=O)(=O)N1CCN(C(=O)c2cccnc2)CC1 | 6.0 | 0.45 | 0.9 | 0.5 | 35.2* | -6.6
CCc1ccc(N(C(=O)CNC(=O)c2cccs2)C(C(=O)NC(C)(C)C)c2cc(OC)c(OC)c(OC)c2)cc1 (stereo not drawn) | 0.0 | 0.08 | . | 9.6 | 2.2 | .
COc1ccc(-c2nsc3c(N4CCN(C(=O)c5ccco5)CC4)ncnc23)cc1 | 1.0 | -1.84 | 3.8 | 23.9 | 20.1 | -1.6
Cc1nn(-c2ccc(F)cc2)c2sc(C(=O)N3CCCCCC3)cc12 | -22.0 | 0.24 | -2.6 | -6.8 | 31.3* | 96.9*
COC(=O)[C@H](Cc1ccccc1)NC(=O)Nc1ccc(C)cc1 | 7.0 | 0.71 | 4.8 | 3.9 | 3.0 | .
COC(=O)c1cccc(NC(=O)C2COc3ccccc3O2)c1 (stereo not drawn) | 2.0 | 0.39 | 6.0 | 5.5 | 39.1* | 44.1
COc1ccc(-c2nnc(SC(C)C(=O)NCc3ccc4c(c3)OCO4)n2Cc2ccco2)cc1 (stereo not drawn) | -5.0 | 0.38 | -3.2 | 0.0 | 11.8 | .
CC1CCCCC12NC(=O)N(CC(=O)NC(=O)Nc1ccc3c(c1)OCCO3)C2=O (stereo not drawn) | -5.0 | -3.65* | . | 6.1 | -0.7 | .
CN(C)S(=O)(=O)c1cccc(C(=O)Nc2cc(Cl)cc(Cl)c2)c1 | -5.0 | -0.24 | . | -1.9 | 15.5 | .
O=C(Nc1ccc(CN2CCOCC2)cc1)c1cc2ccccc2o1 | 4.0 | 0.35 | 5.4 | 37.7* | 23.3 | -0.8
COc1cc(OC)cc(-c2cc3nc4c(c(N5CCN(c6ncccn6)CC5)n3n2)CCCC4)c1 | -7.0 | 0.22 | -0.6 | 1.2 | 68.8* | -2.5
CC(C)c1ccc(-c2nnn(Cc3nc4ccccc4s3)n2)cc1 | -15.0 | -1.84 | 11.0 | 1.6 | 16.1 | 80.0*
O=C(c1ccc(Cl)c(Cl)c1)N(Cc1ccco1)c1ccc(O)cc1 | 3.0 | -2.06 | 1.0 | 0.5 | 25.2 | 100.0*
O=c1[nH]c(SCc2cccc(Cl)c2)nc2c1CCCC2 | 0.0 | -1.71 | 9.7 | 0.3 | 33.6* | 1.9
SMILES | Ecoli WT expand | Pyk2 oligo antag | Candida biofilm | PostGolgi yeast | PostGolgi ctrl | tolC growth inh
CCCCSc1nc2c(c(C(F)(F)F)c1C#N)CCC2 | 2.0 | -0.09 | 4.1 | -3.3 | 4.8 | .
CCN1C(=O)S/C(=C\c2ccc(N3CCOCC3)cc2C)C1=O | -4.0 | -0.37 | . | 8.3 | 35.3* | .
Clc1cccc(CON/C=N/c2ncnc3sccc23)c1 | -2.0 | 1.99 | . | 20.8 | 34.8* | .
O=C(Nc1ccccc1N1CCOCC1)C1CCN(S(=O)(=O)c2ccc(F)cc2)CC1 | . | -0.49 | . | . | . | .
COc1ccc(/C=N/NC(=O)c2[nH]ncc2Br)c(OC)c1 | 1.0 | 0.48 | . | 7.3 | -1.6 | .
Cc1cc(O)c(-c2n[nH]c3c2C(c2cccc(O)c2)N(Cc2cccnc2)C3=O)cc1Cl (stereo not drawn) | -2.0 | -3.92* | 3.6 | -3.8 | -6.8 | 3.8
COc1cccc(-c2nc(-c3ccccc3)no2)c1 | 3.0 | 0.07 | 0.0 | 10.5 | 3.6 | 98.9*
Cc1cccc(C)c1OCC(O)Cn1c2ccccc2c2ccccc21 (stereo not drawn) | -18.0 | -0.15 | . | -6.2 | 49.7* | .
CCc1ccc2[nH]c(=O)c(CN(Cc3ccccc3)C(=O)Nc3ccccc3OC)cc2c1 | 2.0 | -2.01 | 4.7 | 19.1 | 70.7* | .
CC1=CCC(COC(=O)Nc2ccccc2)CC1 (stereo not drawn) | 14.0 | 1.31 | 8.0 | 1.0 | 31.2* | 97.9*
c1ccc(N2CCN(c3ncnc4sc5c(c34)CCC5)CC2)cc1 | -5.0 | -0.64 | 8.6 | 0.0 | 7.4 | 4.7
CCn1c(C(=O)N2CCc3ccccc3C2)cc2oc3ccccc3c21 | -17.0 | -0.81 | 3.0 | -2.3 | 34.4* | .
CCN(C(=O)CSc1nnc(NC2CCCCC2)s1)C1CCS(=O)(=O)C1 (stereo not drawn) | -9.0 | 0.05 | . | -0.8 | 1.6 | .
COC(=O)c1ccc(NC(=O)Nc2ccc(F)c(Cl)c2)cc1 | 15.0 | -0.76 | -2.2 | 3.0 | 35.4* | .
COc1ccc(-c2nnc3c4ccccc4c(C)nn23)cc1 | -18.0 | -2.2 | 3.6 | 0.8 | 43.8* | .
CN(C)c1nc2n(c(=S)n1)CCS2 | -5.0 | -0.06 | -3.7 | -0.2 | 3.8 | -2.2
Cc1ccc(S(=O)(=O)CC2CSc3nc4ccccc4n32)cc1 (stereo not drawn) | 2.0 | -0.86 | . | 18.3 | 8.8 | .
COc1cc2oc3ccccc3c2cc1N(CC(=O)N(C)C)S(=O)(=O)c1ccc(C)cc1 | -11.0 | -0.36 | . | -2.9 | 15.6 | .
OCCn1c(SCCOc2ccccc2F)nc2ccccc21 | -1.0 | 0.49 | 5.0 | 5.2 | 41.2* | -2.9
FC(F)(F)c1cccnc1N1CCN(c2ncnc3nc[nH]c23)CC1 | -6.0 | . | 29.0* | -9.6 | 14.4 | -3.5
O=C(Nc1ccc(CN2CCCCC2)cc1)c1ccc2c(c1)OCO2 | -1.0 | -0.06 | 5.5 | -1.8 | -3.7 | -12.2
O=c1c(-c2ccccc2)n[nH]c2ccccc12 | -1.0 | -0.07 | 6.1 | -0.3 | 11.4 | 2.7
COc1ccc2c(c1)OC13CCN(C)CC1C2C(C(=O)c1ccc(F)cc1)C(=O)N3 (stereo not drawn) | . | . | 7.4 | . | . | -7.7
COCCn1nnnc1C(c1ccccc1)N1CCN(c2ccccc2)CC1 (stereo not drawn) | . | -2.31 | -0.2 | . | . | .
COc1ccc(CNS(=O)(=O)c2ccc(C3CNC(=O)C3)cc2)cc1 (stereo not drawn) | -5.0 | 1.43 | 0.8 | -1.6 | 25.7 | 1.9
O=C(NCCCN1CCc2ccccc2C1)Nc1ccc(Cl)cc1 | 40.0 | 0.29 | 4.1 | 2.8 | 10.4 | .
CCc1ccc(N(C(C)=O)C2C=CS(=O)(=O)C2)cc1 (stereo not drawn) | -6.0 | 0.97 | -2.6 | -4.3 | 4.9 | -10.9
